Assay results gathered from unrelated publications.
Lines come from different studies, so protocols differ.
Target: MAP kinase-interacting serine/threonine-protein kinase 1 (MKNK1, Homo sapiens, UniProt Q9BUB5)

| SMILES | assay | conditions | remaining binding [%] |
| --- | --- | --- | --- |
| COc1cnc(Nc2cccc(S(N)(=O)=O)c2)nc1N1CCN(c2ccccc2)C(=O)C1 | binding, competition with immobilised ligand | 1 µM | 98 |
| CN(CCCC(F)(F)F)c1nccc(-c2cnn3ncccc23)n1 | binding | 1 µM | 100 |
| FC(F)(F)Oc1cccc(-c2cnc3ccc(-c4ccncc4)nn23)c1 | cell-free assay, competition with immobilised ligand | 5 µM | 71 |
| CN(C)c1ncc(F)c(-c2cnn3ncccc23)n1 | binding | 1 µM | 62 |
| Cc1nc(Cc2cccc(C(F)(F)F)c2)sc1-c1ccc(C(N)=O)nc1 | cell-free assay, competition with immobilised ligand | 1 µM | 100 |
| O=C(NCCCN1CCOCC1)c1ccc(Nc2nccc(-c3cc4ccccc4s3)n2)cc1 | binding, competition with immobilised ligand | 1 µM | 43 |
| CN(c1ccnc(CNc2nc(Nc3ccc4c(c3)CC(=O)N4)ncc2C(F)(F)F)n1)S(C)(=O)=O | cell-free assay, competition with immobilised ligand | 1 µM | 45 |
| O=C(NCCCN1CCOCC1)c1ccc(Nc2ncc(Cl)c(-c3ccc(Cl)s3)n2)cc1 | binding, competition with immobilised ligand | 1 µM | 84 |
| CCN1CCN(Cc2ccc(C(=O)Nc3ccc(C)c(Oc4ccc5c(c4)CC(=O)N5)c3)cc2C(F)(F)F)CC1 | binding, competition with immobilised ligand | 1 µM | 100 |
| C[C@@H](c1ccc(-n2cnc3c(N)ncnc32)cc1)N1CCc2nn(C)c(Cc3ccccc3)c2C1=O | binding, competition with immobilised ligand | 0.1 µM | 58 |
| COc1ccnn2ncc(-c3ccnc(N(C)C)n3)c12 | binding | 1 µM | 95 |
| C[C@@H]1CN(c2cc(-c3n[nH]c4ccc(OC5(C)CC5)cc34)ncn2)C[C@H](C)O1 | cell-free assay, competition with immobilised ligand | 0.1 µM | 67 |
| C[C@@H]1CN(c2ccc3ncc(-c4ccc5[nH]nc(C6CC6)c5c4)n3n2)C[C@H](C)O1 | binding, competition with immobilised ligand | 50 nM | 92 |
| CNC(=O)Nc1ccc2c(c1)[C@@]1(CC2)OC(=O)N(CC(=O)N(Cc2ccc(F)cc2)[C@@H](C)C(F)(F)F)C1=O | cell-free assay, competition with immobilised ligand | 1 µM | 94 |
| COc1ncc2cc3ccccc3nc2c1C#N | cell-free assay, competition with immobilised ligand | 5 µM | 96 |
| CN(C)c1nccc(-c2cnc3ncccn23)n1 | binding | 1 µM | 67 |
| CCS(=O)(=O)c1cc2cc(C[C@@](O)(CC(C)(C)c3ccc(F)cc3C(N)=O)C(F)(F)F)[nH]c2cn1 | cell-free assay, competition with immobilised ligand | 1 µM | 46 |
